In ChEMBL document CHEMBL1132600 one finds Vmax (nM min-1 mg-1) and Km data, which are given here for one protein.

Substrate in data set [1]: CCCCC/C=C\C/C=C\C/C=C\C/C=C\CCCC(=O)NCCO
The experiment in a line: (§1) V max value for hydrolysis by rat brain microsomal anandamide amidohydrolase (AAH). The method, boiled down:
(§2)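 Sprague–Dawley rat brain microsomes (105000g pellet) at 0.3 mg/mL protein, 37 °C, pH 7.4, BSA as carrier. Varied substrate concentrations, sampled at least four times within the linear initial range. Arachidonic acid formed measured by RP-HPLC (UV 204 nm, calibration curve). Initial velocity vs substrate concentration fitted to Michaelis–Menten.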

Substrate in data set [2]: CCCCC/C=C\C/C=C\C/C=C\C/C=C\CCCC(=O)N[C@@H](C)CO
The data set is described as §1. The method, boiled down: as §2

Substrate in data set [3]: CCCCC/C=C\C/C=C\C/C=C\C/C=C\CCCC(=O)N[C@H](C)CO
The data set is described as §1. The method in brief: as §2

Substrate in data set [4]: CCCCC/C=C\C/C=C\C/C=C\C/C=C\CCCC(N)=O
Described as §1. The method in brief: as §2

Substrate in data set [5]: CCCCC/C=C\C/C=C\C/C=C\C/C=C\CCCC(=O)NCCO
Nature of the data set: (§3) Km value for hydrolysis by rat brain microsomal anandamide amidohydrolase (AAH). The method in brief: as §2

Substrate in data set [6]: CCCCC/C=C\C/C=C\C/C=C\C/C=C\CCCC(=O)N[C@@H](C)CO
Described as §3. The method, boiled down:
as §2

Substrate in data set [7]: CCCCC/C=C\C/C=C\C/C=C\C/C=C\CCCC(=O)N[C@H](C)CO
The description is as §3. The method in brief:
as §2

Substrate in data set [8]: CCCCC/C=C\C/C=C\C/C=C\C/C=C\CCCC(=O)Nc1ccccc1O
Described as §3. The method, boiled down:
as §2

Substrate in data set [9]: CCCCC/C=C\C/C=C\C/C=C\C/C=C\CCCC(N)=O
The data set is described as §3. The method, boiled down:
as §2

Substrate in data set [10]: CCCCC/C=C\C/C=C\C/C=C\C/C=C\CCCC(=O)Nc1ccccc1O

B1: Fatty-acid amide hydrolase 1 (Rattus norvegicus), P97612 (protein)
chain: MVLSEVWTTLSGVSGVCLACSLLSAAVVLRWTGRQKARGAATRARQKQRASLETMDKAVQRFRLQNPDLDSEALLTLPLLQLVQKLQSGELSPEAVFFTYLGKAWEVNKGTNCVTSYLTDCETQLSQAPRQGLLYGVPVSLKECFSYKGHDSTLGLSLNEGMPSESDCVVVQVLKLQGAVPFVHTNVPQSMLSFDCSNPLFGQTMNPWKSSKSPGGSSGGEGALIGSGGSPLGLGTDIGGSIRFPSAFCGICGLKPTGNRLSKSGLKGCVYGQTAVQLSLGPMARDVESLALCLKALLCEHLFTLDPTVPPLPFREEVYRSSRPLRVGYYETDNYTMPSPAMRRALIETKQRLEAAGHTLIPFLPNNIPYALEVLSAGGLFSDGGRSFLQNFKGDFVDPCLGDLILILRLPSWFKRLLSLLLKPLFPRLAAFLNSMRPRSAEKLWKLQHEIEMYRQSVIAQWKAMNLDVLLTPMLGPALDLNTPGRATGAISYTVLYNCLDFPAGVVPVTTVTAEDDAQMELYKGYFGDIWDIILKKAMKNSVGLPVAVQCVALPWQEELCLRFMREVEQLMTPQKQPS
Regarding B1, the Vmax (nM min-1 mg-1) in [1] worked out at 1.4; in data set [2] it was 0.39; in data set [3] it was 0.37; in data set [4], 2.89; in [10], 3.17. The Michaelis constant (Km) came to 2.78 µM in data set [5]; 7.94 µM in [6]; 33 µM in [7]; 7.31 µM in data set [8]; 2.34 µM in data set [9].

For orientation: Km means the concentration of substrate that gives half-maximal velocity.
